SMILES strings stand for the structures. Converted amounts (≈) assume the structure as drawn.

Test system in one series: not listed separately
Briefly: Antioxidant activity of the compound. Format: physicochemical.
Conditions: not given
Summed up: (§1)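 DPPH radical scavenging assay. The control contained all reagents except the test compound. % scavenging = [(A control − A sample)/[…]] × 100, taken from absorbance readings.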
Usually IC50 stands for the point on the concentration scale where inhibition reaches its midpoint. Take `O=C(/C=C/c1ccc(O)c(O)c1)c1ccc(O)cc1O` [BUTEIN]: the IC50 came out at 3.3 µg/mL (≈ 12.1 µM).

A further series has as its system Leishmania major. Briefly: Antileishmanial activity against stationary-phase promastigotes of Leishmania major MRHO/IR/75/ER assessed as parasite growth inhibition after 48 hrs by Neubar chamber method.
Conditions: not given
Format: functional, organism-based.
As for `CC(C)=CCC/C(C)=C/CC/C(C)=C/COc1ccc2ccc(=O)oc2c1` [UMBELLIPRENIN], the IC50 is 13.3 µM.

Test system in the next series: not listed separately
Kind of series: Antioxidant activity assessed as ABTS radical scavenging activity by TEAC assay. Type of series: physicochemical.
Conditions: not given
As to `O=c1oc2ccccc2cc1C1=Nn2c(nnc2-c2ccccc2)SC1`, the IC50 stood at 39.9 µg/mL (≈ 111 µM).

Another series relates to Leishmania donovani. Briefly: Antileishmanial activity against promastigotes of Leishmania donovani MHOM/IN/80/DD8 after 72 hrs by MTT assay. Format: functional, organism-based. The following applies: MHOM/IN/80/DD8, 72 h. Summed up:
(§2)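 Cultured L. donovani promastigotes (strain […]) were exposed to the compounds. Viability was read by a modified MTT assay, in which formazan output tracks metabolically active cells. The concentration that cut growth by 50% (IC50) was found by graphic interpolation.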
A general note: Tetrazolium dyes change colour on reduction, which living cells bring about.
In the case of `O=C(CC(c1ccc(O)c(O)c1)c1c[nH]c2ccccc12)c1c(O)c2ccccc2oc1=O` (configuration not stated), the IC50 came out at 231 µg/mL (≈ 523 µM). On the same count and under the same terms, in the case of `O=C(CC(c1ccc(F)cc1)c1c[nH]c2ccccc12)c1c(O)c2ccccc2oc1=O` (configuration not stated) it was 156 µg/mL (≈ 364 µM); in that of `O=C(CC(c1ccc(O)cc1)c1c[nH]c2ccccc12)c1c(O)c2ccccc2oc1=O` (configuration not stated), 288 µg/mL (≈ 676 µM). On the same count and under the same terms, under `O=C(CC(c1c(Cl)cccc1Cl)c1c[nH]c2ccccc12)c1c(O)c2ccccc2oc1=O` (configuration not stated) stands 95 µg/mL (≈ 199 µM); under `O=C(CC(c1ccccc1Cl)c1c[nH]c2ccccc12)c1c(O)c2ccccc2oc1=O` (configuration not stated), 102 µg/mL (≈ 230 µM). Still for that read-out and setting: in the case of `COc1ccc(C(CC(=O)c2c(O)c3ccccc3oc2=O)c2c[nH]c3ccccc23)c(OC)c1` (configuration not stated) it was 250 µg/mL (≈ 531 µM); in that of `O=C(CC(c1ccc(Cl)cc1)c1c[nH]c2ccccc12)c1c(O)c2ccccc2oc1=O` (configuration not stated), 125 µg/mL (≈ 282 µM); in that of `COc1ccc(OC)c(C(CC(=O)c2c(O)c3ccccc3oc2=O)c2c[nH]c3ccccc23)c1` (configuration not stated), 99 µg/mL (≈ 211 µM). For `N#Cc1ccc(C(CC(=O)c2c(O)c3ccccc3oc2=O)c2c[nH]c3ccccc23)cc1` (configuration not stated), inhibition was half-maximal at 102 µg/mL (≈ 234 µM) (IC50).

`COc1ccc(C(CC(=O)c2c(O)c3ccccc3oc2=O)c2c[nH]c3ccccc23)cc1` (configuration not stated) had an IC50 of 174 µg/mL (≈ 396 µM).

For the compound `O=C(CC(c1ccccc1)c1c[nH]c2ccccc12)c1c(O)c2ccccc2oc1=O` (configuration not stated), the IC50 came to 95.5 µg/mL (≈ 233 µM). On the same count and under the same terms, under `COc1ccc(C(CC(=O)c2c(O)c3ccccc3oc2=O)c2c[nH]c3ccccc23)cc1OC` (configuration not stated) stands 212 µg/mL (≈ 452 µM).

Test system in the next series: not listed separately
Kind of series: Antioxidant activity of the compound assessed as DPPH radical scavenging after 30 mins by spectrophotometric analysis. Format: physicochemical.
Conditions: not given
The procedure, abridged:
as §1
For the compound `O=C(CC(c1ccc(O)c(O)c1)c1c[nH]c2ccccc12)c1c(O)c2ccccc2oc1=O` (configuration not stated), the IC50 is 71.08 µg/mL (≈ 161 µM). Regarding `O=C(CC(c1ccc(F)cc1)c1c[nH]c2ccccc12)c1c(O)c2ccccc2oc1=O` (configuration not stated), the IC50 worked out at 47.35 µg/mL (≈ 111 µM). With `O=C(CC(c1ccc(O)cc1)c1c[nH]c2ccccc12)c1c(O)c2ccccc2oc1=O` (configuration not stated), the IC50 amounted to 58.91 µg/mL (≈ 138 µM). Consider `O=C(CC(c1c(Cl)cccc1Cl)c1c[nH]c2ccccc12)c1c(O)c2ccccc2oc1=O` (configuration not stated), for which the IC50 turned out to be 13.49 µg/mL (≈ 28.2 µM). For `O=C(CC(c1ccccc1Cl)c1c[nH]c2ccccc12)c1c(O)c2ccccc2oc1=O` (configuration not stated), the IC50 was determined as 39.62 µg/mL (≈ 89.3 µM). Still for that read-out and setting: in the case of `COc1ccc(C(CC(=O)c2c(O)c3ccccc3oc2=O)c2c[nH]c3ccccc23)c(OC)c1` (configuration not stated) it was 13.24 µg/mL (≈ 28.2 µM).

As to `O=C(CC(c1ccc(Cl)cc1)c1c[nH]c2ccccc12)c1c(O)c2ccccc2oc1=O` (configuration not stated), the IC50 was determined as 46.35 µg/mL (≈ 104 µM).

For the compound `COc1ccc(OC)c(C(CC(=O)c2c(O)c3ccccc3oc2=O)c2c[nH]c3ccccc23)c1` (configuration not stated), the half-maximal inhibitory concentration (IC50) came out at 19.02 µg/mL (≈ 40.5 µM). With `N#Cc1ccc(C(CC(=O)c2c(O)c3ccccc3oc2=O)c2c[nH]c3ccccc23)cc1` (configuration not stated), the IC50 came out at 13.74 µg/mL (≈ 31.6 µM). As to `COc1ccc(C(CC(=O)c2c(O)c3ccccc3oc2=O)c2c[nH]c3ccccc23)cc1` (configuration not stated), the IC50 was determined as 16.21 µg/mL (≈ 36.9 µM). Same read-out and setting: in the case of `O=C(CC(c1ccccc1)c1c[nH]c2ccccc12)c1c(O)c2ccccc2oc1=O` (configuration not stated) it was 12.4 µg/mL (≈ 30.3 µM).

For the compound `COc1ccc(C(CC(=O)c2c(O)c3ccccc3oc2=O)c2c[nH]c3ccccc23)cc1OC` (configuration not stated), the IC50 turned out to be 63.16 µg/mL (≈ 135 µM). Consider `O=C1O[C@H]([C@@H](O)CO)C(O)=C1O` [ASCORBIC ACID], for which the IC50 was 12.8 µg/mL (≈ 72.7 µM). Consider `Cc1cc(C(C)(C)C)c(O)c(C(C)(C)C)c1` [BUTYLATED HYDROXYTOLUENE], for which the IC50 was 16.5 µg/mL (≈ 74.9 µM).

The next series concerns Leishmania donovani. Briefly: Antileishmanial activity against promastigotes of Leishmania donovani assessed as parasite growth inhibition. Type of series: functional, organism-based.
Conditions: not given
The procedure, abridged: as §2
Turning to `C=CC(C)(C)c1cc(/C=C/C(=O)c2ccc(O)cc2)c(OC)cc1O` [LICOAGROCHACONE A], the IC50 came out at 2.7 µM.

Another series concerns HeLa. Kind of series: Cytotoxicity against human HeLa cells assessed as cell viability at 100 ug/ml by microscopic analysis. Format: cell-based.
Conditions: not given
Summed up: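 HeLa cells were treated at 100 μg/mL and assessed by the MTT method. Cells were also viewed under a microscope at 10X magnification.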
As to `O=C(CC(c1c(Cl)cccc1Cl)c1c[nH]c2ccccc12)c1c(O)c2ccccc2oc1=O` (configuration not stated), the Activity entry was “Non-toxic”.

In a further series the test system is Leishmania major. Kind of series: Antileishmanial activity against promastigotes of Leishmania major MHOM/IL/67/LRC-L43 assessed as parasite growth inhibition after 24 hrs by uranyl acetate/ magnesium uranyl acetate/lead citrate staining-based electron microscopic analysis. Type of series: functional, organism-based. To be noted: MHOM/IL/67/LRC-L43, 24 h.
As to `C=CC(C)(C)c1cc(/C=C/C(=O)c2ccc(O)cc2)c(OC)cc1O` [LICOAGROCHACONE A], the IC50 stood at 2.5 µg/mL (≈ 7.39 µM).

The record behind these values is ChEMBL document CHEMBL3751714, “Antileishmanial activity of novel indolyl-coumarin hybrids: Design, synthesis, biological evaluation, molecular docking study and in silico ADME prediction” (Bioorg Med Chem Lett, 2016).
